Measured values published in article PMC7239729 (Pharmacology, biochemistry, and behavior, 2020).
Values joined by “and” are separate entries in the source; they are usually repeats but may differ in a detail not shown here. Equal entries are not always repeated. Where two headings read alike, the source gives them in different places.

Experiments:
hCB1 receptors = details: ref Wouters et al., 2019; cited from earlier work
[1] = target: human CB1 (hCB1) receptor (Homo sapiens, UniProt P21554); assay type: binding; details: at both receptors (hCB1 and hCB2)
Sequence of human CB1 (hCB1) receptor (P21554 whole entry): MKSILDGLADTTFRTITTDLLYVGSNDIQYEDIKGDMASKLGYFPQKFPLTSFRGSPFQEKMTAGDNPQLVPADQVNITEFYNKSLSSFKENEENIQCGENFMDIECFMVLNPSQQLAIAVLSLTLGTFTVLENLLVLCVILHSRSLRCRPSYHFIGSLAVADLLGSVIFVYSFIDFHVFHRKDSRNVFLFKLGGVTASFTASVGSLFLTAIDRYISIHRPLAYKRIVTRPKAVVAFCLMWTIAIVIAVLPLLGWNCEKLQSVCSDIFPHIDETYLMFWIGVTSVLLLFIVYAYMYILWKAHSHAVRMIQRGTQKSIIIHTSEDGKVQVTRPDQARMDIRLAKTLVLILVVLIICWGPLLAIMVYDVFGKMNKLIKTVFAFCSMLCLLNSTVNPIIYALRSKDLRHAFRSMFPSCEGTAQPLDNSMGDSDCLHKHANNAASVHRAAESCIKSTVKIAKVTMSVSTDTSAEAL

hCB1 receptor [2] = target: T1, hCB1 receptor (Homo sapiens, UniProt P21554); assay: cell-based; assay type: cell-based
T1 sequence (P21554 whole entry): as above

[3] = metabolite analysis in mouse urine; assay type: in vivo; details: mice, 30 mg/kg i.p., pooled 24 h urine, LC-MS
[4] = human liver microsome incubation; assay type: in vitro ADME
Outline: (§1)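 Pooled liver microsomes (rat: IGS Sprague-Dawley; human: pooled) at 1 mg protein/mL final with 1 mM NADPH in 50 mM potassium phosphate, pH 7.4, 3 mM MgCl2. Mix preincubated 5 min at 37 °C, then test compound added to 1 μM. Triplicate incubations at 37 °C. Samples at 0, 5, 10, 30 and 60 min quenched in acetonitrile, then extracted with acetonitrile (3:1) and analysed by LC-MS/MS.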

hCB1 receptor [5] = target: T1, hCB1 receptor; assay: biochemical; assay type: biochemical
[6] = rat plasma pharmacokinetics; assay type: in vivo
Outline: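 Four 49-day-old male Long-Evans rats with jugular vein catheters, housed singly in metabolite cages. Test compound given i.p. at 3 mg/kg (3 mg/mL in 7.8% polysorbate 80/92.2% saline). Blood drawn 0.25 h before dosing and 0.25, 0.5, 1, 2, 4, 8 and 24 h after, into chilled K3EDTA. Plasma separated at 4 °C, extracted with acetonitrile (3:1) and analysed by LC-MS/MS.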

[7] = test system: mice trained to discriminate THC (5.6 mg/kg, i.p.) from vehicle; assay: THC drug discrimination in mice; assay type: in vivo, mouse; details: for substitution for THC / effect on response rates compared to vehicle: i.p.; for substitution for THC: EG-018 10 – 100 mg/kg, full substitution ≥ 80% drug-aperture responding; for effect on response rates compared to vehicle: substitution tests; for ED50: Mus musculus
male ICR mice = assay: cannabinoid tetrad in mice; assay type: in vivo, mouse
hCB2 receptor [8] = target: T2, hCB2 receptor (Homo sapiens, UniProt P34972); assay: inhibition of forskolin-stimulated cAMP production; assay type: cell-based; details: for CP55,940 more potent than the compound: hCB2, cAMP
T2 sequence (P34972 whole entry): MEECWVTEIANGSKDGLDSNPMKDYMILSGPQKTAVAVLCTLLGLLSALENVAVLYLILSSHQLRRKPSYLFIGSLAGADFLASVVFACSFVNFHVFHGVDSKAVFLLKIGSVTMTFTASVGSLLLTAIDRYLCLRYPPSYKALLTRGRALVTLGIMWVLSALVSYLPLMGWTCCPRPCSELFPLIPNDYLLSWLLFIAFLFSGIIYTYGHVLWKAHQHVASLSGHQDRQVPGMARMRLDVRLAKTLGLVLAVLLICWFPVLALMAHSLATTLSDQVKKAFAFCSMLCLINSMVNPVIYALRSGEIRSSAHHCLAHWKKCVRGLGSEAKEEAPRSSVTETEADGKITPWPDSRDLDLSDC

[9] = target: human CB2 (hCB2) receptor (Homo sapiens, UniProt P34972); assay: [3H]CP55,940 competition binding, hCB2 HEK293 membranes
Sequence of human CB2 (hCB2) receptor (P34972 whole entry): as above

hCB2 receptor [10] = target: T2, hCB2 receptor; assay: agonist-stimulated [35S]GTPγS binding, hCB2 HEK293 membranes; assay type: biochemical; details: for CP55,940 more potent than the compound: hCB2, [35S]GTPγS; for CP55,940 greater efficacy than the compound: hCB2, [35S]GTPγS Emax
[11] = rat liver microsome incubation; assay type: in vitro ADME
Outline: as §1

CB1 = details: read-out: affinity; ref Wiley et al., 2015; cited from earlier work
mice = details: ref Wiley et al., 2015, cited from earlier work
[12] = same dosing procedure; ref Kevin et al., 2017b; cited from earlier work
[13] = HEK293, read-out: % of CP55,940 Emax
[14] = human, pooled human liver microsomes, pH 7.4
[15] = male, Long-Evans, rat, plasma, ip, 3 mg/kg
[16] = i.p., 30 min, THC 3, 10 or 56 mg/kg, EG-018 1-100 mg/kg
[17] = i.p., THC 3, 10 or 56 mg/kg, EG-018 1-100 mg/kg
[18] = Sprague-Dawley, rat, pooled rat liver microsomes, pH 7.4
[19] = rimonabant 3 mg/kg i.v. 10 min before EG-018 56 mg/kg i.v.

Structure (SMILES): CCCCCCC(C)(C)c1ccc([C@@H]2C[C@H](O)CC[C@H]2CCCO)c(O)c1 [CP55,940, reference compound]
- greater potency for mini-Gαi over beta arrestin-2 (hCB1 receptors): four-fold shift in potency

Structure (SMILES): CCCCCn1c2ccccc2c2cc(C(=O)c3cccc4ccccc34)ccc21 [EG-018, Naphthalen-1-yl(9-pentyl-9H-carbazol-3-yl)methanone]
- lower affinity than CP55,940 [1]: 10- to 40 fold
- Emax (hCB1 receptor [2]; [13]): 73%
- Emax (hCB1 receptor [2]; HEK293, read-out: Emax±SEM): 32.9 ± 2.27%
- CP55,940 more potent than the compound (hCB1 receptor [2]; hCB1, cAMP): 53 fold
- parent compound or metabolites in urine [3]: No intact parent compound or metabolites were identified
- CLH (mL/min/kg body wt.) ([4]; human liver microsomes, estimated hepatic clearance): 19.03 mL/min/kg body wt.
- CLint (mL/min/kg body wt.) ([4]; human liver microsomes, estimated intrinsic clearance): 393.09 mL/min/kg body wt.
- ER ([4]; human liver microsomes, extraction ratio): 0.95
- half-life at 1 μM [4, 14]: 2.04 min
- microsomal CLint at 1 μM [4, 14]: 340 µL/min/mg
- less potent than CP55,940 (hCB1 receptor [5]; hCB1, [35S]GTPγS): approximately 90 fold
- CP55,940 greater efficacy than the compound (hCB1 receptor [5]; hCB1, [35S]GTPγS Emax): 3.5 fold
- less efficacy than THC (hCB1 receptor [5]; hCB1, [35S]GTPγS Emax): approximately 2 fold
- activity in [35S]GTPγS binding (hCB1 receptor [5]; initial studies, ligands not pre-equilibrated prior to addition of [35S]GTPγS (data not shown)): appeared to be inactive
- Emax (hCB1 receptor [5]; read-out: % of CP55,940 Emax): 28%
- Emax (hCB1 receptor [5]; read-out: Emax±SEM): 73.9 ± 9.12%
- AUC(0-inf) [6, 15]: 168 ng·h/mL
- AUC(0-t) [6, 15]: 154 ng·h/mL
- Cmax [6, 15]: 26 ng/mL
- Tmax [6, 15]: 2 h
- half-life ([6]; male, Long-Evans, rat, plasma, ip, 3 mg/kg, Half life (h), rat plasma, 3 mg/kg i.p.): 150 min
- CL/F (mL/min/kg body wt.) ([6]; rat plasma, 3 mg/kg i.p., observed apparent clearance): 520.93 mL/min/kg body wt.
- Half life ([6]; rat plasma, 3 mg/kg i.p., 3 mg/kg): 2.53 h
- substitution for THC [7]: did not substitute for THC at any dose
- effect on response rates compared to vehicle [7]: Neither THC nor EG-018 significantly affected response rates
- antinociception (tail-flick) (male ICR mice; 56 mg/kg i.v.): did not significantly elicit antinociceptive behavior
- catalepsy (ring immobility) (male ICR mice; 56 mg/kg i.v.): catalepsy
- rectal temperature (male ICR mice; 56 mg/kg i.v.): hypothermia
- locomotor activity (male ICR mice; 56 mg/kg i.v., 5 min): hypomotility
- locomotor activity (male ICR mice; [16]): did not produce significant effects in any of the four assays
- antinociception (tail-flick) (male ICR mice; [17]): did not produce significant effects in any of the four assays
- catalepsy (ring immobility) (male ICR mice; [17]): did not produce significant effects in any of the four assays
- rectal temperature (male ICR mice; [17]): did not produce significant effects in any of the four assays
- EC50 (hCB2 receptor [8]): 182 nM
- Emax (hCB2 receptor [8]; [13]): 48%
- Emax (hCB2 receptor [8]; HEK293, read-out: Emax±SEM): 28.1 ± 6.14%
- CP55,940 more potent than the compound (hCB2 receptor [8]): 114 fold
- greater potency for mini-Gαi over beta arrestin-2 (hCB1 receptors): 26 fold
- Ki ([9]; Ki (nM), hCB2, HEK293 membranes, [3H]CP55,940): 8 nM and 7.76 nM
- greater affinity for hCB2 over hCB1 ([9]; Ki ratio hCB1/hCB2): approximately 3 fold
- EC50 (hCB2 receptor [10]): 11.3 nM
- CP55,940 more potent than the compound (hCB2 receptor [10]): 12 fold
- CP55,940 greater efficacy than the compound (hCB2 receptor [10]): 2.5 fold
- Emax (hCB2 receptor [10]; read-out: % of CP55,940 Emax): 40%
- Emax (hCB2 receptor [10]; read-out: Emax±SEM): 46.2 ± 2.72%
- half-life at 1 μM [11, 18]: 4.29 min
- microsomal CLint at 1 μM [11, 18]: 160 µL/min/mg
- CLH (mL/min/kg body wt.) ([11]; rat liver microsomes, estimated hepatic clearance): 46.39 mL/min/kg body wt.
- CLint (mL/min/kg body wt.) ([11]; rat liver microsomes, estimated intrinsic clearance): 290.77 mL/min/kg body wt.
- ER ([11]; rat liver microsomes, extraction ratio): 0.84

Structure (SMILES): O=C(c1cccc2ccccc12)c1nc2ccccc2n1CCCCCF [FUBIMINA]
- Ki (CB1): 296 nM
- tetrad effects (mice; 56 mg/kg i.v.): produced marked tetrad effects in all four measures
- tetrad effects (mice; doses up to 100 mg/kg i.p.): largely without effect

Structure (SMILES): CCCCCn1nc(C(=O)Nc2cccc3ccccc23)c2ccccc21 [MN-18]
- Tmax [12]: ~2.5 h

Structure (SMILES): CCCCCn1cc(C(=O)Nc2cccc3ccccc23)c2ccccc21 [NNEI]
- Tmax [12]: approximately 0.5 hours

Structure (SMILES): CCCCCc1cc(O)c2c(c1)OC(C)(C)[C@@H]1CCC(C)=C[C@@H]21 [THC, delta-9-tetrahydrocannabinol]
- ED50 ([7]; ip, read-out: ED50, substitution for THC): 2.2 mg/kg
- ED50 ([7]; ip, read-out: ED50 of THC after EG-018 pretreatment): 1.2 mg/kg
- ED50 ([7]; read-out: ED50 of THC after vehicle pretreatment): 1.5 mg/kg
- substitution for THC [7]: fully substituted for itself
- effect on response rates compared to vehicle [7]: Neither THC nor EG-018 significantly affected response rates
- locomotor activity (male ICR mice; [16]): hypomotility
- antinociception (tail-flick) (male ICR mice; [17]): anti-nociception
- catalepsy (ring immobility) (male ICR mice; [17]): catalepsy
- rectal temperature (male ICR mice; [17]): hypothermia
- Emax (hCB2 receptor [8]; [13]): 45%
- Emax (hCB2 receptor [8]; HEK293, read-out: Emax±SEM): 27.3 ± 3.68%
- CP55,940 more potent than the compound (hCB2 receptor [8]): 26 fold

Structure (SMILES): CCCCC/C=C\C/C=C\C/C=C\C/C=C\CCCC(=O)NCCO [anandamide]
- CP55,940 more potent than the compound (hCB2 receptor [10]): 200 fold
- CP55,940 greater efficacy than the compound (hCB2 receptor [10]): 2.5 fold
- Emax (hCB2 receptor [10]; read-out: Emax±SEM): 49.2 ± 2.25%

Structure (SMILES): Cc1c(C(=O)NN2CCCCC2)nn(-c2ccc(Cl)cc2Cl)c1-c1ccc(Cl)cc1 [rimonabant, reference compound]
- antagonism of EG-018-induced catalepsy (male ICR mice; [19]): attenuated catalepsy
- antagonism of EG-018-induced hypomotility (male ICR mice; [19]): did not significantly reduce
- antagonism of EG-018-induced hypothermia (male ICR mice; [19]): did not significantly reduce hypothermia
- antagonism of FUBIMINA tetrad effects (mice; rimonabant 3 mg/kg i.v. before FUBIMINA 56 mg/kg i.v.): reversed
